Test results reported in ChEMBL document CHEMBL1914430, “Synthesis of some new 1,3,5-trisubstituted pyrazolines bearing benzene sulfonamide as anticancer and anti-inflammatory agents” (Bioorg Med Chem Lett, 2011).

Columns and labels:
Assay type in all cases: functional
[1] = test system: SNB-75; assay: Anticancer activity against human SNB75 cells after 48 hrs; settings: SNB-75, 48 h; for CC50: read-out: LC50 (the source's name)
How it was run: (§1)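 NCI 60-line panel protocol with a 48 h incubation. Per line: GI50 = concentration giving 50% decrease in net cell growth; TGI = total growth inhibition; LC50 = net 50% loss of initial cells. When the level was not reached or was exceeded, the value is given as greater or less than the highest or lowest concentration tested.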

[2] = test system: KM12; assay: Anticancer activity against human KM12 cells after 48 hrs; settings: KM12, 48 h
How it was run: (§2)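 NCI Drug Evaluation Branch 60-cell-line screen across leukemia, melanoma, lung, colon, CNS, ovarian, renal, prostate and breast panels. The incubation period is 48 h. Parameters are derived from dose–response data: GI50 is the concentration giving 50% decrease in net growth, TGI is total growth inhibition, and LC50 is net 50% loss of initial cells. Values beyond the tested range are reported as greater or less than the maximum or minimum concentration.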

[3] = test system: Rattus norvegicus; assay: Antiinflammatory activity in Wistar rat assessed as inhibition of carrageenan-induced hind paw edema at 20 mg/kg, po administered 30 mins before carrageenan challenge measured after 5 hrs by plethysmometer
How it was run: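 Wistar rats of either sex, 150–175 g, fasted 16 h, n = 6 per group. Compound given orally at 20 mg/kg as a suspension in 1% CMC in water (10 mL/kg); controls got vehicle only. After 30 min, 0.1 mL of 1% carrageenan in saline was injected subplantar into the left hind paw. Paw volume was measured by plethysmometer at 0, 3 and 5 h. Inhibition = (1 − Vt/Vc) × 100, reported as mean ± SEM.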

[4] = test system: SK-MEL-2; assay: Anticancer activity against human SK-MEL-2 cells after 48 hrs; settings: SK-MEL-2, 48 h; how it was run: as §1
[5] = test system: CAKI-1; assay: Anticancer activity against human Caki1 cells after 48 hrs; settings: CAKI-1, 48 h; how it was run: as §2
[6] = test system: SNB-19; assay: Anticancer activity against human SNB19 cells after 48 hrs; settings: SNB-19, 48 h; for CC50: read-out: LC50 (the source's name); how it was run: as §1
[7] = test system: RXF 393; assay: Anticancer activity against human RXF393 cells after 48 hrs; settings: RXF 393, 48 h; how it was run: as §1
[8] = test system: SK-MEL-28; assay: Anticancer activity against human SK-MEL-28 cells after 48 hrs; settings: SK-MEL-28, 48 h; for CC50: read-out: LC50 (the source's name); how it was run: as §1
[9] = test system: A498; assay: Anticancer activity against human A498 cells after 48 hrs; settings: A498, 48 h; for CC50: read-out: LC50 (the source's name); how it was run: as §2
[10] = test system: NCI-H23; assay: Anticancer activity against human NCI-H23 cells after 48 hrs; settings: NCI-H23, 48 h; how it was run: as §1
[11] = test system: RPMI-8226; assay: Anticancer activity against human RPMI8226 cells after 48 hrs; settings: RPMI-8226, 48 h; how it was run: as §1
[12] = test system: SW-620; assay: Anticancer activity against human SW620 cells after 48 hrs; settings: SW-620, 48 h; for CC50: read-out: LC50 (the source's name); how it was run: as §1
[13] = test system: OVCAR-5; assay: Anticancer activity against human OVCAR5 cells after 48 hrs; settings: OVCAR-5, 48 h; how it was run: as §1
[14] = test system: LOX IMVI; assay: Anticancer activity against human LOXIMVI cells after 48 hrs; settings: for CC50: read-out: LC50 (the source's name); how it was run: as §2
[15] = test system: UACC-62; assay: Anticancer activity against human UACC62 cells after 48 hrs; settings: UACC-62, 48 h
How it was run: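 NCI ~60 human tumour cell line panel with a 48 h incubation. GI50 is the concentration giving a 50% fall in net growth, TGI gives total growth inhibition, and LC50 gives a net 50% loss of initial cells. An effect not reached or exceeded is reported as greater or less than the highest or lowest concentration tested.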

[16] = test system: HOP-62; assay: Anticancer activity against human HOP62 cells after 48 hrs; settings: HOP-62, 48 h; how it was run: as §2
[17] = test system: OVCAR-3; assay: Anticancer activity against human OVCAR3 cells after 48 hrs; settings: OVCAR-3, 48 h; how it was run: as §1
[18] = test system: COLO 205; assay: Anticancer activity against human COLO205 cells after 48 hrs; settings: COLO 205, 48 h; how it was run: as §2
[19] = test system: BT-549; assay: Anticancer activity against human BT549 cells after 48 hrs; settings: BT-549, 48 h; for CC50: read-out: LC50 (the source's name); how it was run: as §2
[20] = test system: SF-268; assay: Anticancer activity against human SF268 cells after 48 hrs; settings: SF-268, 48 h; how it was run: as §1
[21] = test system: HL-60(TB); assay: Anticancer activity against human HL-60(TB) cells after 48 hrs; settings: HL-60, 48 h
How it was run: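 NCI 60-cell-line panel protocol: cells exposed to compound for 48 h. Initial one-dose screen at 10⁻⁵ M. GI50 = concentration giving 50% decrease in net cell growth. TGI = concentration giving total growth inhibition. LC50 = concentration giving net 50% loss of initial cells at the end of incubation. A value not reached or exceeded is reported as greater or less than the highest or lowest concentration tested.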

[22] = test system: OVCAR-4; assay: Anticancer activity against human OVCAR4 cells after 48 hrs; settings: OVCAR-4, 48 h; how it was run: as §1
[23] = test system: SK-OV-3; assay: Anticancer activity against human SKOV3 cells after 48 hrs; settings: SK-OV-3, 48 h; for CC50: read-out: LC50 (the source's name); how it was run: as §1
[24] = test system: NCI-H322M; assay: Anticancer activity against human NCI-H322M cells after 48 hrs; how it was run: as §1
[25] = test system: NCI-H522; assay: Anticancer activity against human NCI-H522 cells after 48 hrs; settings: NCI-H522, 48 h; how it was run: as §1
[26] = test system: NCI/ADR-RES; assay: Anticancer activity against human NCI/ADR-RES cells after 48 hrs; settings: for CC50: read-out: LC50 (the source's name); how it was run: as §1
[27] = test system: OVCAR-8; assay: Anticancer activity against human OVCAR8 cells after 48 hrs; settings: OVCAR-8, 48 h; for CC50: read-out: LC50 (the source's name); how it was run: as §1

SMILES: COc1ccc(C2CC(c3cc(Cl)c(C)cc3O)=NN2c2ccc(S(N)(=O)=O)cc2)cc1OC (stereo not given)
- GI50 [1]: 2.7 µM
- TGI [1]: 97.2 µM
- CC50 [1]: > 100 µM
- GI50 [2]: 3.07 µM
- LC50 (concentration causing net 50% loss of initial cells) [2]: 49.2 µM
- TGI [2]: 8.77 µM
- inhibition in vivo at 20 mg/kg [3]: 68.3%
- GI50 [4]: 5.87 µM
- LC50 [4]: > 100 µM
- TGI [4]: 32.7 µM
- GI50 [5]: 2.78 µM
- LC50 (concentration giving 50% net loss of initial cells) [5]: > 100 µM
- GI50 [6]: 5.53 µM
- TGI [6]: 89.3 µM
- CC50 [6]: > 100 µM
- GI50 [7]: 2.88 µM
- LC50 [7]: 31.4 µM
- TGI [7]: 7.52 µM
- GI50 [8]: 4.29 µM
- TGI [8]: 17.7 µM
- CC50 [8]: 62.7 µM
- GI50 [9]: 3.98 µM
- TGI [9]: 24.7 µM
- CC50 [9]: > 100 µM
- GI50 [10]: 3.11 µM
- LC50 (concentration killing 50% of initial cells) [10]: > 100 µM
- TGI [10]: 13.6 µM
- GI50 [11]: 4.1 µM
- LC50 (concentration for net 50% loss of initial cells) [11]: > 100 µM
- TGI [11]: 100 µM
- GI50 [12]: 4.08 µM
- TGI [12]: 26.6 µM
- CC50 [12]: > 100 µM
- GI50 [13]: 2.25 µM
- LC50 [13]: 27.8 µM
- TGI [13]: 6.36 µM
- GI50 [14]: 3.35 µM
- TGI [14]: 11 µM
- CC50 [14]: 37.4 µM
- GI50 [15]: 3.13 µM
- LC50 [15]: 43.3 µM
- TGI [15]: 12.9 µM
- GI50 [16]: 3.92 µM
- LC50 (concentration for 50% net loss of initial cells) [16]: 52.4 µM
- TGI [16]: 14.1 µM
- GI50 [17]: 3.37 µM
- LC50 (concentration giving 50% net loss of initial cells) [17]: 77.5 µM
- TGI [17]: 9.8 µM
- GI50 [18]: 1.93 µM
- LC50 (concentration giving net 50% loss of initial cells) [18]: 6.02 µM
- TGI [18]: 3.41 µM
- GI50 [19]: 3.03 µM
- TGI [19]: 13.4 µM
- CC50 [19]: 95.6 µM
- GI50 [20]: 4.74 µM
- LC50 (concentration killing 50% of initial cells) [20]: > 100 µM
- GI50 [21]: 3.42 µM
- LC50 [21]: > 100 µM
- TGI [21]: 100 µM
- GI50 [22]: 4.18 µM
- LC50 [22]: > 100 µM
- GI50 [23]: 4.51 µM
- TGI [23]: 38.3 µM
- CC50 [23]: > 100 µM
- GI50 [24]: 4.45 µM
- LC50 (net 50% loss of initial cells) [24]: > 100 µM
- TGI [24]: 39.7 µM
- GI50 [25]: 2.95 µM
- LC50 (concentration killing 50% of initial cells) [25]: 69.3 µM
- TGI [25]: 9.61 µM
- GI50 [26]: 3.39 µM
- TGI [26]: 14.1 µM
- CC50 [26]: > 100 µM
- GI50 [27]: 3.39 µM
- TGI [27]: 17.9 µM
- CC50 [27]: > 100 µM

SMILES: Cc1cc(O)c(C2=NN(c3ccc(S(N)(=O)=O)cc3)C(c3ccccc3O)C2)cc1Cl (stereo not given)
- GI50 [1]: 1.79 µM
- TGI [1]: 13.6 µM
- CC50 [1]: 37.1 µM
- GI50 [2]: 1.78 µM
- LC50 (concentration causing net 50% loss of initial cells) [2]: 6.82 µM
- TGI [2]: 3.48 µM
- inhibition in vivo at 20 mg/kg [3]: 59.5%
- GI50 [4]: 11 µM
- LC50 [4]: 67 µM
- TGI [4]: 27.2 µM
- GI50 [5]: 1.56 µM
- LC50 (concentration giving 50% net loss of initial cells) [5]: 16.6 µM
- TGI [5]: 4.44 µM
- GI50 [6]: 4.33 µM
- TGI [6]: 15.2 µM
- CC50 [6]: 39.8 µM
- GI50 [7]: 3.65 µM
- LC50 [7]: 64.8 µM
- TGI [7]: 13 µM
- GI50 [8]: 4.05 µM
- TGI [8]: 13.5 µM
- CC50 [8]: 37.8 µM
- GI50 [9]: 2.79 µM
- TGI [9]: 14.5 µM
- CC50 [9]: 46.9 µM
- GI50 [10]: 2.09 µM
- LC50 (concentration killing 50% of initial cells) [10]: 16 µM
- TGI [10]: 5.03 µM
- GI50 [11]: 2.39 µM
- LC50 (concentration for net 50% loss of initial cells) [11]: > 100 µM
- TGI [11]: 15 µM
- GI50 [12]: 1.76 µM
- TGI [12]: 3.59 µM
- CC50 [12]: 7.35 µM
- GI50 [13]: 1.73 µM
- LC50 [13]: 8.12 µM
- TGI [13]: 3.75 µM
- GI50 [14]: 1.73 µM
- TGI [14]: 3.19 µM
- CC50 [14]: 5.87 µM
- GI50 [15]: 3.54 µM
- LC50 [15]: 40.8 µM
- TGI [15]: 15.5 µM
- GI50 [16]: 1.93 µM
- LC50 (concentration for 50% net loss of initial cells) [16]: 11.7 µM
- TGI [16]: 4.5 µM
- GI50 [17]: 1.81 µM
- LC50 (concentration giving 50% net loss of initial cells) [17]: 11.3 µM
- TGI [17]: 3.73 µM
- GI50 [18]: 1.95 µM
- LC50 (concentration giving net 50% loss of initial cells) [18]: 6.43 µM
- TGI [18]: 3.54 µM
- GI50 [19]: 2.47 µM
- TGI [19]: 8.18 µM
- CC50 [19]: 58.7 µM
- GI50 [20]: 2.64 µM
- LC50 (concentration killing 50% of initial cells) [20]: 51.9 µM
- TGI [20]: 8.06 µM
- GI50 [21]: 2.99 µM
- LC50 [21]: > 100 µM
- TGI [21]: 7.32 µM
- GI50 [22]: 3.9 µM
- LC50 [22]: 51.8 µM
- TGI [22]: 16 µM
- GI50 [23]: 4.41 µM
- TGI [23]: 14.9 µM
- CC50 [23]: 38.6 µM
- GI50 [24]: 2.5 µM
- LC50 (net 50% loss of initial cells) [24]: 26 µM
- TGI [24]: 7.24 µM
- GI50 [25]: 2.15 µM
- LC50 (concentration killing 50% of initial cells) [25]: 28 µM
- TGI [25]: 6.28 µM
- GI50 [26]: 3.61 µM
- TGI [26]: 14.1 µM
- CC50 [26]: 54.1 µM
- GI50 [27]: 3.89 µM
- TGI [27]: 16.5 µM
- CC50 [27]: 91.8 µM
